# Test system: Fibroblast
# Assay: Multiplex assay against human fibroblast
# Type: toxicity, cell-based
# Procedure, shortened: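 Cells stained live at seeding with Hoechst33342, BioTracker Green Microtubule Cytoskeleton Dye, MitoTracker Red and Annexin V Alexa Fluor 680 were imaged on a CQ1 microscope at 37°C and 5% CO2 after compound addition. Their classification by CellPathfinder machine-learning gating ran from Hoechst high-intensity objects versus normal cells, to healthy, pyknosed or fragmented nuclei among normal cells, to mitotic or apoptotic among pyknosed cells. Tubulin, mitochondrial-mass and membrane-permeability phenotypes are per cents of healthy-nucleus cells.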
# [1] = 12 h, 1 µM, compound concentration 1 uM, replicate 1
# [2] = 12 h, 1 µM, compound concentration 1 uM, replicate 2
# [3] = 12 h, 10 µM, compound concentration 10 uM, replicate 1
# [4] = 12 h, 10 µM, compound concentration 10 uM, replicate 2
# [5] = 24 h, 1 µM, compound concentration 1 uM, replicate 1
# [6] = 24 h, 1 µM, compound concentration 1 uM, replicate 2
# [7] = 24 h, 10 µM, compound concentration 10 uM, replicate 1
# [8] = 24 h, 10 µM, compound concentration 10 uM, replicate 2
# [9] = 48 h, 1 µM, compound concentration 1 uM, replicate 1
# [10] = 48 h, 1 µM, compound concentration 1 uM, replicate 2
# [11] = 48 h, 10 µM, compound concentration 10 uM, replicate 1
# [12] = 48 h, 10 µM, compound concentration 10 uM, replicate 2
smiles,measurement,setting,value
CC(C)COc1ccc(CNC(=O)N(Cc2ccc(F)cc2)C2CCN(C)CC2)cc1 [PIMAVANSERIN],Population Apoptotic (%),[1],65%
same,Population Fragmented Nuclei (%),[1],24%
same,Population Healthy Nuclei (%),[1],62%
same,Population Hoechst High Intensity Objects (%),[1],0%
same,Population Membrane Permeable-Phenotype (%),[1],0%
same,Population Mitochondria Different-Phenotype (%),[1],12%
same,Population Mitotic Cells (%),[1],34%
same,Population Normal (%),[1],100%
same,Population Pyknosed Nuclei (%),[1],12%
same,Population Tubulin-Different-Phenotype (%),[1],35%
same,Total Cell Count,[1],179
same,Population Apoptotic (%),[2],61%
same,Population Fragmented Nuclei (%),[2],40%
same,Population Healthy Nuclei (%),[2],42%
same,Population Hoechst High Intensity Objects (%),[2],1%
same,Population Membrane Permeable-Phenotype (%),[2],7%
same,Population Mitochondria Different-Phenotype (%),[2],4%
same,Population Mitotic Cells (%),[2],38%
same,Population Normal (%),[2],98%
same,Population Pyknosed Nuclei (%),[2],16%
same,Population Tubulin-Different-Phenotype (%),[2],82%
same,Total Cell Count,[2],160
same,Population Apoptotic (%),[3],56%
same,Population Fragmented Nuclei (%),[3],18%
same,Population Healthy Nuclei (%),[3],65%
same,Population Hoechst High Intensity Objects (%),[3],1%
same,Population Membrane Permeable-Phenotype (%),[3],0%
same,Population Mitochondria Different-Phenotype (%),[3],42%
same,Population Mitotic Cells (%),[3],43%
same,Population Normal (%),[3],98%
same,Population Pyknosed Nuclei (%),[3],16%
same,Population Tubulin-Different-Phenotype (%),[3],93%
same,Total Cell Count,[3],185
same,Population Apoptotic (%),[4],51%
same,Population Fragmented Nuclei (%),[4],31%
same,Population Healthy Nuclei (%),[4],42%
same,Population Hoechst High Intensity Objects (%),[4],4%
same,Population Membrane Permeable-Phenotype (%),[4],2%
same,Population Mitochondria Different-Phenotype (%),[4],32%
same,Population Mitotic Cells (%),[4],48%
same,Population Normal (%),[4],95%
same,Population Pyknosed Nuclei (%),[4],26%
same,Population Tubulin-Different-Phenotype (%),[4],81%
same,Population Apoptotic (%),[5],60%
same,Population Fragmented Nuclei (%),[5],21%
same,Population Healthy Nuclei (%),[5],65%
same,Population Hoechst High Intensity Objects (%),[5],2%
same,Population Membrane Permeable-Phenotype (%),[5],1%
same,Population Mitochondria Different-Phenotype (%),[5],5%
same,Population Mitotic Cells (%),[5],39%
same,Population Normal (%),[5],97%
same,Population Pyknosed Nuclei (%),[5],12%
same,Population Tubulin-Different-Phenotype (%),[5],47%
same,Total Cell Count,[5],186
same,Population Apoptotic (%),[6],52%
same,Population Fragmented Nuclei (%),[6],39%
same,Population Healthy Nuclei (%),[6],46%
same,Population Membrane Permeable-Phenotype (%),[6],4%
same,Population Mitochondria Different-Phenotype (%),[6],9%
same,Population Mitotic Cells (%),[6],47%
same,Population Pyknosed Nuclei (%),[6],13%
same,Population Tubulin-Different-Phenotype (%),[6],76%
same,Total Cell Count,[6],157
same,Population Apoptotic (%),[7],83%
same,Population Fragmented Nuclei (%),[7],13%
same,Population Healthy Nuclei (%),[7],67%
same,Population Hoechst High Intensity Objects (%),[7],4%
same,Population Membrane Permeable-Phenotype (%),[7],0%
same,Population Mitochondria Different-Phenotype (%),[7],41%
same,Population Mitotic Cells (%),[7],16%
same,Population Normal (%),[7],95%
same,Population Pyknosed Nuclei (%),[7],18%
same,Population Tubulin-Different-Phenotype (%),[7],92%
same,Total Cell Count,[7],170
same,Population Apoptotic (%),[8],69%
same,Population Fragmented Nuclei (%),[8],27%
same,Population Healthy Nuclei (%),[8],50%
same,Population Hoechst High Intensity Objects (%),[8],8%
same,Population Membrane Permeable-Phenotype (%),[8],3%
same,Population Mitochondria Different-Phenotype (%),[8],38%
same,Population Mitotic Cells (%),[8],30%
same,Population Normal (%),[8],91%
same,Population Pyknosed Nuclei (%),[8],21%
same,Population Tubulin-Different-Phenotype (%),[8],96%
same,Total Cell Count,[8],167
same,Population Apoptotic (%),[9],88%
same,Population Fragmented Nuclei (%),[9],27%
same,Population Healthy Nuclei (%),[9],62%
same,Population Hoechst High Intensity Objects (%),[9],3%
same,Population Membrane Permeable-Phenotype (%),[9],1%
same,Population Mitochondria Different-Phenotype (%),[9],3%
same,Population Mitotic Cells (%),[9],11%
same,Population Normal (%),[9],96%
same,Population Pyknosed Nuclei (%),[9],9%
same,Population Tubulin-Different-Phenotype (%),[9],45%
same,Total Cell Count,[9],204
same,Population Apoptotic (%),[10],52%
same,Population Fragmented Nuclei (%),[10],44%
same,Population Healthy Nuclei (%),[10],44%
same,Population Hoechst High Intensity Objects (%),[10],5%
same,Population Membrane Permeable-Phenotype (%),[10],4%
same,Population Mitochondria Different-Phenotype (%),[10],12%
same,Population Mitotic Cells (%),[10],47%
same,Population Normal (%),[10],94%
same,Population Pyknosed Nuclei (%),[10],10%
same,Population Tubulin-Different-Phenotype (%),[10],64%
same,Total Cell Count,[10],167
same,Population Apoptotic (%),[11],92%
same,Population Fragmented Nuclei (%),[11],15%
same,Population Healthy Nuclei (%),[11],67%
same,Population Hoechst High Intensity Objects (%),[11],12%
same,Population Membrane Permeable-Phenotype (%),[11],0%
same,Population Mitochondria Different-Phenotype (%),[11],44%
same,Population Mitotic Cells (%),[11],8%
same,Population Normal (%),[11],87%
same,Population Pyknosed Nuclei (%),[11],17%
same,Population Tubulin-Different-Phenotype (%),[11],91%
same,Total Cell Count,[11],163
same,Population Apoptotic (%),[12],75%
same,Population Fragmented Nuclei (%),[12],30%
same,Population Healthy Nuclei (%),[12],53%
same,Population Hoechst High Intensity Objects (%),[12],6%
same,Population Membrane Permeable-Phenotype (%),[12],3%
same,Population Mitochondria Different-Phenotype (%),[12],41%
same,Population Mitotic Cells (%),[12],25%
same,Population Normal (%),[12],93%
same,Population Pyknosed Nuclei (%),[12],16%
same,Population Tubulin-Different-Phenotype (%),[12],92%
same,Total Cell Count,[12],159

# From ChEMBL document CHEMBL5058577, “EUbOPEN Chemogenomics Library 2 (Multiplex)” (2022)
